# Most compounds without a hit are left out; they make up all but 1.3% or so of the library.
# Fam108B counter: counter-screen for RBBP9 inhibitors: inhibitors of mouse Fam108B; inhibition, % at 9.51 µM; recombinant Fam108B, FP-Rh probe fluorescence polarization; 300,000 compounds, 0.33% hits;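 active = inhibition above the screen mean inhibition plus 3 SD, computed separately per campaign, cut at about 18% in these data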;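 note: inhibitors lower polarization as less probe binds the enzyme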
# RBBP9 inhibitor: blocks human serine hydrolase RBBP9 | O75884 | recombinant RBBP9, FP-Rh probe fluorescence polarization | inhibition, % at 7.94 µM | 220,000 compounds, 0.2% hits | AID 1515;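 active = inhibition above the campaign mean of all tested compounds plus 3 SD, cut at about 14% in these data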;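 note: plate controls were DMSO wells with RBBP9 for no effect and wells lacking RBBP9 protein for full effect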
#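 Measured by: FP readout at 525/598 nm; material: recombinant human RBBP9; also added: Serine-hydrolase probe FP-Rh, 375 nM pre-mixing; medium: Tris buffer pH 8.0, NaCl, Pluronic; replication: one well per compound; doses: one concentration, 7.94 µM nominal, 0.794% DMSO; timing: preincubation 30 min plus labeling 45 min at 25 °C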
# PME-1 inh: blocks human protein phosphatase methylesterase 1. recombinant PME-1, FP-Rh probe fluorescence polarization. inhibition, % at 5.9 µM. AID 2130. Q9Y570. 320,000 compounds, 0.53% hits;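 active = inhibition above the campaign mean of all compounds plus 3 SD, cut at about 26% in these data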;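 note: competitive labeling of PME-1 active site by serine hydrolase directed probe; 0% = PME-1 with DMSO and 100% = wells lacking PME-1 enzyme; inhibitors block probe labeling so polarization falls and inhibition rises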
# Target sequence (Q9Y570 whole entry, looked up): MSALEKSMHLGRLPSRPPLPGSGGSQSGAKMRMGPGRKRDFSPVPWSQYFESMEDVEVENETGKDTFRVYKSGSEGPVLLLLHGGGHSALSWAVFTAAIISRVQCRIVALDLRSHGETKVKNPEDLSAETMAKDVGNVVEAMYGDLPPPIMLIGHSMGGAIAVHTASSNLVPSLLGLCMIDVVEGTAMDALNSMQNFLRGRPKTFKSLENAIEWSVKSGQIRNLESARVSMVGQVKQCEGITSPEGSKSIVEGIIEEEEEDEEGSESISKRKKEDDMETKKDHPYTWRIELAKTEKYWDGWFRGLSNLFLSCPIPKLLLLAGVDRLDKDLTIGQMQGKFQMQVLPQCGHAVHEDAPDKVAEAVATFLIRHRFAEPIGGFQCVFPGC
# LYPLA2 counter: counter-screen for PME1 inhibitors: inhibitors of human LYPLA2 | O95372 | 320,000 compounds, 0.38% hits | inhibition, % at 5.9 µM | recombinant LYPLA2, FP-Rh probe fluorescence polarization;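 active = inhibition above the screen-wide mean plus 3 SD, limit set per campaign, cut at about 26% in these data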;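 note: 0% = LYPLA2 with DMSO and 100% = wells lacking LYPLA2 enzyme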
# LYPLA1 counter: blocks human lysophospholipase 1, a PME1 counter-screen; O75608; recombinant LYPLA1, FP-Rh probe fluorescence polarization; inhibition, % at 5.9 µM; 320,000 compounds, 0.16% hits; AID 2174;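 active = inhibition above the mean of all tested compounds plus 3 SD, set per campaign, cut at about 14% in these data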;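 note: inhibitors block serine hydrolase probe labeling of LYPLA1 so polarization falls; 0% = enzyme with DMSO and 100% = wells lacking LYPLA1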
# Target sequence (O75608 whole entry, looked up): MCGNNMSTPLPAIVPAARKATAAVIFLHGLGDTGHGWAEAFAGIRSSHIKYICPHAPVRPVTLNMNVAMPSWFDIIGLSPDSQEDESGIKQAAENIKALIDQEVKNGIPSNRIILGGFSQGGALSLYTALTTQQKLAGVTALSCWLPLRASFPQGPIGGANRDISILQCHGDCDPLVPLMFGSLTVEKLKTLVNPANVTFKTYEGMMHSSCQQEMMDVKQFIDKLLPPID
# PAD4 inh: blocks human protein arginine deiminase 4; Q9UM07; recombinant PAD4, RCA probe fluorescence polarization; inhibition, % at 6.36 µM; 330,000 compounds, 0.41% hits; AID 485272;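 active = percent inhibition above a cutoff equal to the mean of all tested compounds plus 3 SD, cut at about 15% in these data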;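 note: 0% = PAD4 with RCA probe and DMSO and 100% = probe without PAD4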
# Fam108b confirm: confirmation of mouse Fam108b serine hydrolase inhibitors; shares compounds with Fam108B counter; recombinant Fam108b, FP-Rh probe fluorescence polarization; inhibition, % at 9.51 µM; 930 compounds, 44% hits; AID 1978;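 active = inhibition above a limit from the primary screen, the mean over all compounds plus 3 SD, cut at about 19% in these data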;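 note: 0% = median of active Fam108b wells and 100% = catalytically dead S170A mutant; inhibitors free the probe so polarization falls as inhibition rises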
# Fam108b inh: mouse ABHD17B inhibition; shares compounds with Fam108B counter; recombinant Fam108b, gel-based ABPP, fluorophosphonate probe; inhibition, % at 20 µM; 260 compounds, 44% hits; in the data active = inhibition above about 40%
# * hit, by the source's call; nt = no result given.
SMILES,Fam108B counter,RBBP9 inhibitor,PME-1 inh,LYPLA2 counter,LYPLA1 counter,PAD4 inh,Fam108b confirm,others
COc1cc(OC)c(NC(=O)C2CCCO2)cc1Cl (stereo not drawn),18.2*,nt,6.7,-4.0,-0.7,-2.7,-3.3,
O=c1c2c3c(sc2n(CCN2CCCCC2)c(=O)n1Cc1ccco1)CCCCC3,21.1*,5.4,0.3,3.9,-0.3,-1.1,28.1*,
CCCC1=C(C(=O)OCC)C(c2ccc(N(C)C)cc2)n2ncnc2N1 (stereo not drawn),-1.5,-6.8,-4.2,0.7,4.6,1.2,nt,
O=[N+]([O-])c1cc(/C=N\Nc2nc(-c3ccccc3)cs2)ccc1O,25.0*,0.9,22.7,1.9,1.2,-1.4,24.8*,
CC(=O)C1C(=O)c2c(cccc2[N+](=O)[O-])C1=Nc1ccc(S(N)(=O)=O)cc1 (stereo not drawn),20.2*,-1.4,26.2*,9.8,2.5,-1.6,21.7*,
O=C(O)C1Nc2c(O)cccc2C2C=CCC12 (stereo not drawn),65.7*,1.5,14.4,-5.7,-17.1,-3.0,56.6*,
COc1ccc([N+](=O)[O-])cc1NC(=O)C1C2C=CC(C2)C1C(=O)O (stereo not drawn),18.8*,nt,-2.8,1.8,-1.2,-3.3,1.6,
O=C(/C=C/c1ccccc1[N+](=O)[O-])NCCCN1CCCC1=O,-2.8,nt,-1.9,-0.4,4.3,1.4,nt,
COCCn1c(N)c(C(=O)OCc2ccccc2)c2nc3ccccc3nc21,42.2*,-4.8,-4.4,-8.0,-7.3,5.3,-2.1,
Cc1nn(CC(=O)Nc2cccc(C(F)(F)F)c2)c(=O)c2cccn12,1.6,nt,-2.8,2.6,-4.2,1.4,nt,
O=C1Nc2ccc(Br)cc2C12NNc1ccccc1O2 (stereo not drawn),21.0*,5.6,37.8*,-10.5,-4.4,-5.5,11.5,
Cc1nnc(SCC(=O)Nc2nc3ccccc3s2)n(N)c1=O,0.9,0.0,-6.0,7.7,2.5,8.8,nt,
O=C(O)c1cc(N/N=C/c2c(O)ccc3ccccc23)ccc1Cl,18.9*,nt,30.7*,4.3,3.7,7.2,19.1*,
Cc1ccc([N+](=O)[O-])cc1NC(=O)CCCOc1ccccc1,2.0,-8.0,3.3,-2.5,-0.8,0.6,nt,
COc1cc(NC(=O)C2CCCO2)c(OC)cc1Cl (stereo not drawn),2.5,-7.9,-12.8,-4.8,0.8,4.3,nt,
COc1ccc(C(=O)N2CCN(c3cccc(Cl)c3)CC2)cc1,0.6,-3.1,-7.2,8.2,2.5,-2.5,nt,
CCN(CC)c1ccc(/C=N/Nc2nc3ccccc3[nH]2)c(O)c1,21.2*,-1.3,7.5,7.5,-3.5,-10.7,19.4*,
O=[N+]([O-])c1ccc(O)c(Nc2ncnc3ccccc23)c1,-0.3,0.8,-1.7,2.7,-2.0,2.7,nt,
COc1cc2cc(C(=O)NN=Cc3ccccc3Cl)[nH]c2cc1OC,nt,nt,nt,nt,nt,nt,nt,Fam108b inh=50.0*
CC1=C([N+](=O)[O-])C(c2ccc(Cl)cc2)NC(=O)N1C (stereo not drawn),1.0,nt,1.0,0.4,4.2,-4.2,nt,
CCOC(=O)c1sc(NC(=O)c2cccc(S(=O)(=O)N3c4ccccc4CC3C)c2)cc1C (stereo not drawn),43.2*,0.9,32.6*,-3.2,-18.1,1.8,21.0*,
O=C(N/N=C\c1c(O)ccc2ccccc12)c1ccc(O)cc1,23.2*,nt,19.3,-26.4,-15.3,2.3,-1.0,
CC(C)Nc1nnc(SCC(=O)Nc2ccc3c(c2)C(=O)c2ccccc2C3=O)s1,30.4*,11.4,57.0*,21.6,-7.0,-6.2,11.6,
Cc1cccc(CN2CCN(CCCc3ccccc3)CC2)c1,3.5,-7.2,1.5,12.6,7.2,-1.7,nt,
COC(=O)c1cc(-c2ccc(Br)cc2)c2c(=O)n(C)c(=O)n(C)c2n1,-0.7,nt,4.0,-3.5,-4.4,-2.7,nt,
SMILES,Fam108B counter,RBBP9 inhibitor,PME-1 inh,LYPLA2 counter,LYPLA1 counter,PAD4 inh,Fam108b confirm,others
CC1(C)CC(=O)C2=C(C1)c1c(ccc3ccccc13)NC2c1cc([N+](=O)[O-])cc([N+](=O)[O-])c1O (stereo not drawn),25.6*,0.1,-4.5,-9.5,-5.6,-0.7,56.8*,Fam108b inh=50.0*
COc1ccc(C(=O)/C=C/Nc2ccc(S(=O)(=O)Nc3cccc(C(C)=O)c3)cc2)cc1,33.8*,-2.7,43.3*,8.7,-18.8,-6.3,20.0*,
O=[N+]([O-])c1ccc(O)c(Nc2ncnc3ccc(Br)cc23)c1,20.3*,0.5,32.4*,8.5,8.5,-0.6,10.9,
COc1cc(OC)cc(-c2nnc(Nc3nc4c(F)cccc4s3)o2)c1,18.9*,6.7,61.0*,2.4,2.6,-6.1,13.1,
N#CC1(C#N)COC23CCCCC2C1(C#N)C(=N)O3 (stereo not drawn),2.6,-0.8,1.2,6.9,2.2,7.7,nt,
Cc1cc(O)c(C(C)C)cc1NS(=O)(=O)c1ccccc1,2.5,5.1,2.4,-2.8,-1.9,-1.3,nt,
Cc1cccc(NC(=O)CCCN2C(=O)c3cccc4cccc(c34)C2=O)c1,-0.7,-5.1,3.8,3.3,2.5,1.5,nt,
COc1ccc(N(C)S(=O)(=O)c2cccc(C(=O)N3CCN(S(=O)(=O)c4ccc(C)cc4)CC3)c2)cc1,-0.5,nt,20.1,-7.9,-2.2,-2.8,nt,
CCOc1ccc(N=Nc2c(N)[nH][nH]c2=O)cc1,-0.6,7.4,-1.6,-2.5,-0.8,-66.2,nt,
CCn1c2ccccc2c2cc(NC(=O)c3ccc([N+](=O)[O-])cc3)ccc21,25.2*,0.9,4.6,9.5,0.2,1.2,-1.2,
COc1cc2c(cc1OC)C(CSc1ccccc1C(=O)O)=NC(C)(C)C2,2.0,-8.0,1.6,0.1,1.1,7.0,nt,
CC1CC(C)CN(c2ccc(NS(=O)(=O)c3ccccc3)cc2C(=O)O)C1 (stereo not drawn),-3.0,nt,5.6,-0.5,-2.0,1.4,nt,
CCN(c1ccccc1)S(=O)(=O)c1ccc(Cl)c(NC(=O)COC(=O)c2cc(O)c3ccccc3c2O)c1,19.6*,3.1,39.8*,7.5,0.1,25.9*,47.8*,
COc1ccc(OC)c(-c2csc(NC(=O)CSc3ccc([N+](=O)[O-])cc3)n2)c1,21.1*,-11.5,10.3,-28.9,-35.0,2.8,14.4,
Cn1ncc([N+](=O)[O-])c1C(=O)NC1CCCCC1,-1.8,nt,-2.2,4.0,0.3,4.0,nt,
COc1cc(/C=N/Nc2nc(-c3ccc(S(=O)(=O)N(C)C)cc3)cs2)ccc1O,20.6*,5.2,28.0*,-1.4,-7.2,-5.4,8.6,
O=c1c(=Cc2cc([N+](=O)[O-])cc([N+](=O)[O-])c2O)sc2nc3ccccc3n12,nt,nt,nt,nt,nt,nt,nt,Fam108b inh=20.0
COc1ccc(-c2noc3c2-c2nc(-c4c(F)cccc4F)sc2CC3)cc1,-1.6,nt,0.7,-3.5,-2.3,-5.1,nt,

# High-throughput results (PubChem)
